An excerpt weighted towards active compounds, which were near 1.7% of everything screened.
Hsp70 act – transcriptional activators of Hsp70; activation, % at 10 µM; HeLa Hsp70 promoter luciferase reporter, luminescence; scaled: vehicle 0, proteasome-inhibitor control 100%; 200,000 compounds, 0.04% hits; AID 1203;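 active = activation above the mean across all tested compounds plus 3 SD, cutoff set per campaign, cut at about 5.5% in these data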
Dynein transport – dynein cargo transport inhibition; 3617.4 mouse cells, GR-EGFP nuclear translocation imaging; test concentration mostly 20 µM; stimulated with dexamethasone, 1 µM; active compounds read low; z-score, hits read low; 220,000 compounds, 0.47% hits; AID 1381;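 active = plate z-score of nuclear minus cytoplasmic receptor signal below a set negative limit, without overly bright fluorescence or cell loss, cut at about -3.5 in these data, passing the limit was not always enough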;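 note: z-score of nuclear minus cytoplasmic ring GR-EGFP intensity difference per well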
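Buffer or medium: tet-free, stripped-serum medium; Also added: dexamethasone, 1.0 µM final; Technique: high-content fluorescence imaging after fixation; Times: 48 h induction, 1 h compound, 30 min dex at 37 °C; Read-out: per-cell GR-EGFP intensity, nucleus versus surrounding cytoplasmic ring, well-averaged.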
EP2 antag – blocks the human prostaglandin E2 receptor EP2; AID 1422; 260,000 compounds, 0.52% hits; C6 glioma cells expressing human EP2, cAMP TR-FRET; cells stimulated with saturating PGE2; inhibition, % at 25 µM; P43116;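 active = percent inhibition above 40 after rounding to a whole number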;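 note: rat C6 glioma host cells with rolipram phosphodiesterase inhibitor present; the protocol text gives 20 µM as final concentration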
Target sequence (P43116 whole entry, looked up): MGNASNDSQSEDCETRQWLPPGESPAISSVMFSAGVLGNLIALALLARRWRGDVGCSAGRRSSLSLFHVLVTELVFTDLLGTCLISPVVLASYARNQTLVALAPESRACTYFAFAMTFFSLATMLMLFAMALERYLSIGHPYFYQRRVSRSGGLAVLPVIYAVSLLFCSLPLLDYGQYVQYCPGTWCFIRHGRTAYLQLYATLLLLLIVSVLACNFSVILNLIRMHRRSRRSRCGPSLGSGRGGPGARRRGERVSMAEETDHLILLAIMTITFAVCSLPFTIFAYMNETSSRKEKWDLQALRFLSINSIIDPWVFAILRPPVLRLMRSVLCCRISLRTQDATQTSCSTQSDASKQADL
EP2 modulator – modulates human prostaglandin E2 receptor EP2 signaling; P43116; EP2-expressing cells, cAMP HTRF FRET, PGE2 co-stimulation; induction, % at 25 µM; 260,000 compounds, 0.83% hits; AID 940;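 active = compounds whose cAMP rise, as percent of the full-agonist control response, exceeds 60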;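 note: rat C6 glioma line stably carrying human EP2 under a CMV promoter; the protocol text gives 20 µM as final concentration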
EP2 confirm – human EP2 receptor cAMP induction, negative in counter-screens. shares compounds with EP2 modulator. C6 glioma EP2 cells, cAMP HTRF induction; plus low (about EC15) PGE2 agonist. calls only at 20 µM (by protocol). 1,300 compounds, 47% hits. AID 1080;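 active = cAMP induction above 50% in the main assay while under 30% in all four parallel counter assays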;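 note: rat C6 glioma cells stably expressing human EP2 receptor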
Each line names hits and unclear results; the compound was inactive in the other large screens (follow-up assays come after a bar, where shown); ! = not active in a repeat.

COc1ccc(C(=O)c2cnc3ccccc3c2-c2ccccc2)cc1	EP2 modulator 92 | EP2 confirm active
Cc1sc(NC(=O)c2ccccc2F)c(CN2CCCCC2C)c1C (configuration not stated)	EP2 modulator 79 | EP2 confirm active
Cc1nc2ccccc2c(=O)n1Cc1ccco1	none (no result: Hsp70 act)
CN1CCc2cc(O)c(O)cc2C(c2ccccc2)C1 (configuration not stated)	none (no result: Hsp70 act, Dynein transport)
Cc1nnc(-c2ccc(Cl)cc2)nc1NCCN(C)C	none
CC12CCC(C(=O)N(CSC(=S)N/N=C\c3ccccc3)C1=O)C2(C)C (configuration not stated)	none (no result: EP2 antag)
CCSc1nnc(-c2ccc(Cl)cc2)c2ccccc12	EP2 modulator 66 | EP2 confirm inactive
CS(=O)(=O)N(Cc1ccccc1)c1ccccc1C(=O)Nc1ccccc1C(=O)NCc1ccco1	EP2 modulator 88 | EP2 confirm active
CCC(c1nnnn1C1CCCC1)N(Cc1cccs1)Cc1cc2cc(C)ccc2[nH]c1=O (configuration not stated)	EP2 modulator 84 | EP2 confirm inactive
S=c1[nH]nc(-c2ccco2)n1Cc1ccccc1	none
COc1ccc(C(=O)C(CN2CCOCC2)c2ccccc2)cc1 (configuration not stated)	none
CC(Oc1ccccc1)C(=O)NC1C(=O)N2C1SC(C)(C)C2C(=O)O (configuration not stated)	none
CC1NC(=O)NC1CCCCCC(=O)Nc1ccc(F)cc1 (configuration not stated)	none
Cc1ccc2oc(=O)n(CC(=O)NC(C)c3ccc4c(c3)CCC4)c2c1 (configuration not stated)	none (no result: Hsp70 act, Dynein transport)
O=c1c2ccccc2c2ccccc2c(=O)n1Cc1ccco1	EP2 modulator 84 | EP2 confirm inactive
CCCn1c(=O)c(C(=O)NCCCl)c(O)c2ccccc21	none (no result: Hsp70 act, Dynein transport)
CC12CCC(C(=O)N(CSC(=S)N/N=C\c3ccccc3Cl)C1=O)C2(C)C (configuration not stated)	EP2 modulator 70 | EP2 confirm inactive
CC(C)C1COC(c2cccn2Cc2ccccc2Cl)=N1 (configuration not stated)	EP2 modulator 68 | EP2 confirm inactive
COc1ccccc1C1c2[nH]c3ccccc3c2CCN1Cc1cnc(C)s1 (configuration not stated)	EP2 modulator 80 | EP2 confirm active
Nc1c(C(=O)NCc2ccco2)c2nc3ccccc3nc2n1CCc1ccccc1	EP2 modulator 68 | EP2 confirm inactive
Oc1c(Cl)cc(Cl)cc1Sc1cc(Cl)cc(Cl)c1O	EP2 modulator 76! | EP2 confirm inactive
COC(=O)c1sc(NC(=O)c2cccc(OC)c2)c(C#N)c1C	none (no result: Hsp70 act, Dynein transport)
Cc1nnc(SCC(=O)N2c3ccccc3C(C)(c3ccccc3)CC2(C)C)s1 (configuration not stated)	EP2 modulator 67 | EP2 confirm inactive
Cc1oc(-c2ccccc2)cc1C(=O)Nc1cccc(/C=C\C(=O)O)c1	EP2 modulator 82 | EP2 confirm active
CCOC(=O)Cc1csc(NC(=O)CSc2nc3cc(OC)ccc3cc2C#N)n1	none (no result: Hsp70 act, Dynein transport)
CCOC(=O)C1=C(N)OC(C)=C(C#N)C1c1ccco1 (configuration not stated)	none | EP2 confirm inactive
CCOCc1c(C(=O)NC2=Nc3ccccc3NC(CC)=C2C(=O)OCC)oc2ccccc12	none
CCOc1ccc2[nH]c(=O)c(CN(Cc3ccc(F)cc3)Cc3nnnn3CC3CCCO3)cc2c1 (configuration not stated)	none (no result: Hsp70 act, Dynein transport)
CC1(C)C2CCC1(C)C(OC(=O)CC(=O)O)C2 (configuration not stated)	EP2 modulator 62 | EP2 confirm active
COc1ccc(S(=O)(=O)N2c3cc(C)ccc3OCC2C(C)(C)C)cc1 (configuration not stated)	EP2 modulator 66 | EP2 confirm active
Cc1noc(C)c1CSc1nc2ccccc2c(=O)n1-c1ccc(Cl)cc1	EP2 modulator 71 | EP2 confirm active
CCC(=O)Nc1cc(NC(=O)c2ccco2)ccc1OC	none (no result: Hsp70 act, Dynein transport)
CC(=O)CSc1nc2ccc(Nc3nc(N4CCOCC4)nc(N4CCOCC4)n3)cc2s1	none
CCOc1ccc(C2/C(=C(/O)c3cc(C)ccc3C)C(=O)C(=O)N2CCOC)cc1OC (configuration not stated)	none (no result: Hsp70 act, Dynein transport)
CC(=O)Oc1ccc(CN2CCc3c(nc(N4CC(C)OC(C)C4)[nH]c3=O)C2)cc1 (configuration not stated)	none (no result: Hsp70 act, Dynein transport, EP2 antag)
COc1cc(C2NC(=O)NC(C)=C2C(=O)Nc2ccc(C)cc2C)cc(OC)c1OC (configuration not stated)	none (no result: Hsp70 act, Dynein transport)
CCN1CCN(C(c2cc3ccc(OC)cc3[nH]c2=O)c2nnnn2Cc2ccc(OC)cc2)CC1 (configuration not stated)	none (no result: Hsp70 act, Dynein transport)
COc1ccc(OC)c(/C=C/C(=O)N2C(=O)c3cccc(N)c3C2=O)c1	none
Cc1ccc2cc(CN(CCCO)C(=O)NC3CCCCC3)c(=O)[nH]c2c1C	none (no result: Hsp70 act, Dynein transport)
CC1CC(C)CN(S(=O)(=O)c2ccc(Br)cc2)C1 (configuration not stated)	none (no result: Hsp70 act, Dynein transport)
Cc1ccc(N=Cc2cc(Cc3ccccc3Cl)cc([N+](=O)[O-])c2O)c(O)c1	EP2 modulator 68 | EP2 confirm inactive
Cc1ccccc1Cn1c(Cc2ccccc2)nc2ccccc21	EP2 modulator 71 | EP2 confirm active
Cc1cc(C)cc(OC2CCCCC2NS(=O)(=O)c2ccccc2)c1 (configuration not stated)	EP2 modulator 65 | EP2 confirm active
OCCCNc1nc(-c2ccc(Br)cc2)nnc1-c1ccc(Cl)cc1	EP2 modulator 95 | EP2 confirm active
CNC(=S)N(Cc1cccnc1)Cc1cc2cc3c(cc2[nH]c1=O)OCO3	none (no result: Hsp70 act, Dynein transport)
CCn1c2ccccc2c2nc3cc(OC)c(OC)cc3nc21	none
COc1ccc(-c2nc(NC(C)=O)sc2-c2ccc(OC)cc2)cc1	none | EP2 confirm inactive
COc1ccc(/C(O)=C2/C(=O)C(=O)NC2c2ccc(C(C)(C)C)cc2)cc1OC (configuration not stated)	none (no result: Hsp70 act, Dynein transport)
Cc1cc2cc3c(cc2nc1SCC(=O)OC(C)C)OCO3	EP2 modulator 68 (no result: EP2 antag) | EP2 confirm active
CCn1c(=O)c([N+](=O)[O-])c(NCCN(C)C)c2ccccc21	none
Cc1cc(C)c2cc(CN(CC3CCCO3)C(=O)Nc3ccc(Cl)cc3)c(=O)[nH]c2c1 (configuration not stated)	none (no result: Hsp70 act, Dynein transport)
COC(=O)CSc1nnc(COc2ccc(Cl)c(C)c2)o1	none (no result: Hsp70 act, Dynein transport)
CC(C)c1ccc2c(c1)CCC1C(C)(C(N)=O)CCCC21C (configuration not stated)	none (no result: Hsp70 act, Dynein transport) | EP2 confirm active
S=c1[nH]nc(C2CCCCC2)n1Cc1ccccc1	none | EP2 confirm inactive
CCOc1ccc(OCC(O)CNC2CCN(Cc3ccccc3)CC2)cc1 (configuration not stated)	none
CCOC(=O)c1cc(CC)sc1NC(=O)c1cc(OC)c(OC)c(OC)c1	EP2 modulator 68 | EP2 confirm active
COc1cc(C)c(C(=O)Oc2cc(C)c(C(=O)O)c(O)c2C)c(OC)c1C	none | EP2 confirm inactive
Cc1c(F)cccc1NC(=O)CCCCCC1NC(=O)NC1C (configuration not stated)	EP2 modulator 77 | EP2 confirm inactive
O=C1/C(=C/c2cccnc2)SC(=S)N1CCc1ccccc1	none (no result: Hsp70 act)
COc1ccc2c(c1)C(=O)CC1(CCN(CC(N)=O)CC1)O2	none (no result: Hsp70 act, Dynein transport, EP2 antag)
Cc1ccc(C)n1-n1cnc2scc(-c3cccs3)c2c1=O	EP2 modulator 65 | EP2 confirm active
CCn1c2ccccc2c2nc3ccccc3nc21	EP2 modulator 62 | EP2 confirm inactive
Cc1ccccc1Cn1c(-c2cncs2)nc2ccccc21	EP2 modulator 68 | EP2 confirm inactive
